According to ChEMBL document CHEMBL1144197, “Synthesis of 5-(1-H or 1-alkyl-5-oxopyrrolidin-3-yl)-8-hydroxy-[1,6]-naphthyridine-7-carboxamide inhibitors of HIV-1 integrase” (Bioorg Med Chem Lett, 2008):

Experiments:
[1] = Protein binding in human plasma at pH 7.4; type: ADME, cell-free; conditions: read-out: PPB (converted)
Outline: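 Binding to human plasma (primarily albumin) measured by HPLC with UV detection, in pH 7.4 buffer at room temperature. Each value is the average of three determinations.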

[2] = Clearance in rat at 2 mg/kg, iv; type: ADME, organism-based; parameters: dose 2 mg/kg, route intravenous; conditions: in vivo
Outline: (§1)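 Intravenous dosing in DMSO at 2 mg/kg.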

[3] = test system: Human immunodeficiency virus 1; assay: Antiviral activity against HIV1 3b in human MT4 cells assessed as decrease in HIV1 p24 core antigen in presence of 10% fetal bovine serum; type: functional
Outline: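 HIV-1 IIIb replication in MT-4 human T-lymphoid cells, cultured with 10% FBS across increasing inhibitor concentrations. Read-out is the decrease in p24 core antigen. IC95 is the concentration giving 95% inhibition of viral growth relative to control.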

[4] = Half life in rat at 2 mg/kg, iv; type: ADME, organism-based; parameters: dose 2 mg/kg, route intravenous; conditions: in vivo; outline: as §1
[5] = molecular target: Human immunodeficiency virus type 1 integrase (Human immunodeficiency virus 1, UniProt Q7ZJM1); assay: Inhibition of recombinant HIV1 integrase strand transfer activity using immobilized DNA substrate
Outline: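 Recombinant HIV integrase (100 nM) preassembled on immobilized oligonucleotides, with 0.5 nM DNA, in a strand transfer read-out. Values are means of at least two experiments. The lower limit of accuracy is about 5 nM, with SD approximately twofold.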

[6] = Partition coefficient, log P at pH 7.4; type: physicochemical; conditions: octanol/water
Outline: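 A methanol solution of compound is partitioned between octanol and pH 7.4 KH2PO4/NaOH aqueous buffer, and both layers are quantified by HPLC-UV. Log P = log[(octanol area × octanol dilution)/(buffer area × buffer dilution)].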

[7] = Oral bioavailability in rat at 10 mg/kg; type: ADME, organism-based; conditions: in vivo
Outline: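 Oral dosing in 1% methylcellulose at 10 mg/kg.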

[8] = test system: Human immunodeficiency virus 1; assay: Antiviral activity against HIV1 3b in human MT4 cells assessed as decrease in HIV1 p24 core antigen in presence of 50% normal human serum

Human immunodeficiency virus type 1 integrase, sequence (Q7ZJM1 whole entry): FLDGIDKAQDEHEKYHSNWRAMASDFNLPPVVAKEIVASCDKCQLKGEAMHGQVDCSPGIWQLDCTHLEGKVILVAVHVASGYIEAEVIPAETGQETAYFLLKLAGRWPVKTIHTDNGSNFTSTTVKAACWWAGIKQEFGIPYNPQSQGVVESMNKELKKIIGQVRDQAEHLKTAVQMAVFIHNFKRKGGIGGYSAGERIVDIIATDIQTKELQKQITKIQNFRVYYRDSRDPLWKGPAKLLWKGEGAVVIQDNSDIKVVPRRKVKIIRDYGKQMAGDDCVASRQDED

| Structure (SMILES) | fraction unbound [1] | clearance [2] [mL/min/kg] | half-life [4] [h] | IC50 [5] [µM] | logD [6] | bioavailability [7] [%] | IC95 [3] [µM] | Antiviral potency (p24 reduction) [8] [µM] |
| --- | --- | --- | --- | --- | --- | --- | --- | --- |
| CN1CC(c2nc(C(=O)NCc3ccc(F)cc3S(C)(=O)=O)c(O)c3ncccc23)CC1=O (stereo not given) | 0.03 | 17.2 | 0.67 | 0.123 | 1.6 | 4 | 0.031 | 0.063 |
| CN1CC(c2nc(C(=O)NCc3ccc(F)cc3)c([O-])c3ncccc23)CC1=O.[Na+] (stereo not given) |  | 2.5 | 1.3 |  |  | 65 |  |  |
| CN1CC(c2nc(C(=O)NCc3ccc(F)cc3)c(O)c3ncccc23)CC1=O (stereo not given) | 0.012 |  |  | 0.02 | 2.3 |  | 0.031 | 0.125 |
| CCN1CC(c2nc(C(=O)NCc3ccc(F)cc3S(C)(=O)=O)c(O)c3ncccc23)CC1=O (stereo not given) | 0.04 |  |  | 0.026 | 1.9 |  | 0.038 | 0.081 |
| O=C(NCc1ccc(F)cc1)c1ncc2cccnc2c1O | 0.008 |  |  |  |  |  | 1.25 | 5 |
| CN(C)C(=O)CN1CC(c2nc(C(=O)NCc3ccc(F)cc3)c([O-])c3ncccc23)CC1=O.[Na+] (stereo not given) |  | 23.4 | 3.4 |  |  | 5 |  |  |
| CN(C)C(=O)CN1CC(c2nc(C(=O)NCc3ccc(F)cc3)c(O)c3ncccc23)CC1=O (stereo not given) | 0.052 |  |  | 0.033 | 1.8 |  | 0.031 | 0.063 |

More lines, main results first:

| fraction unbound [1] | clearance [2] [mL/min/kg] | half-life [4] [h] | IC50 [5] [µM] | logD [6] | bioavailability [7] [%] | Structure (SMILES) | IC95 [3] [µM] | Antiviral potency (p24 reduction) [8] [µM] |
| --- | --- | --- | --- | --- | --- | --- | --- | --- |
|  |  |  | 0.024 |  |  | O=C1CC(c2nc(C(=O)NCc3ccc(F)cc3)c(O)c3ncccc23)CN1 (stereo not given) | 0.042 | 0.083 |
| 0.011 |  |  | 0.014 | 2.7 |  | CCN1CC(c2nc(C(=O)NCc3ccc(F)cc3)c(O)c3ncccc23)CC1=O (stereo not given) | 0.016 | 0.125 |
| 0.022 |  |  | 0.04 | 2.7 |  | CC(C)N1CC(c2nc(C(=O)NCc3ccc(F)cc3)c(O)c3ncccc23)CC1=O (stereo not given) | 0.031 | 0.125 |
